Screening results as filed in PubChem.
The list is not random: actives were taken first. Their share in the collection is about 3.5%.
MrgX1 PAM: human MrgX1 positive allosteric modulation, primary screen; Q96LB2; MrgX1-HEK293, Fluo-4 calcium flux, FDSS; stronger effect = higher value; B-score at 10 µM; hit rate 0.63% among 310,000; AID 588675;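 active = plate-corrected calcium response at least 3 library SD above typical, normal starting fluorescence, not activating the receptor alone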;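 also: compound read alongside a low EC10 to EC30 dose of BAM8-22 agonist; peak minus trough fluorescence over baseline measured at the second addition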
Target sequence (Q96LB2 whole entry, looked up): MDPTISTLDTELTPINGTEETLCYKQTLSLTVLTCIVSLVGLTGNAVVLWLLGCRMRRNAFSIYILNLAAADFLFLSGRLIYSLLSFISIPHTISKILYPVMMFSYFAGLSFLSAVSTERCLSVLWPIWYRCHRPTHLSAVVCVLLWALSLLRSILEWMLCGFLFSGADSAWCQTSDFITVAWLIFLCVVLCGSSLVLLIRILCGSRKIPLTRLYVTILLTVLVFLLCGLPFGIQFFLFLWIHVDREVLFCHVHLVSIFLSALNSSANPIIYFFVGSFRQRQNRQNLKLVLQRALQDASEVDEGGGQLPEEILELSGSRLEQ
RGS4 block: human RGS4 inhibition; P49798; hit rate 0.45% among 310,000; HEK293 M3R/RGS4 inducible, Fluo-4 calcium flux; stronger effect = higher value; triggered by carbachol at its EC20; B-score at 10 µM;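 active = B-score, a plate-corrected calcium signal, over three deviations above library mean, with baseline fluorescence within five deviations of library mean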;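 also: RGS4 expression induced by doxycycline in cells with stable M3 receptor; B-score is computed from the integrated fluorescence ratio over baseline after carbachol; higher B-score means a larger calcium signal and so more RGS4 inhibition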
Target sequence (P49798 whole entry, looked up): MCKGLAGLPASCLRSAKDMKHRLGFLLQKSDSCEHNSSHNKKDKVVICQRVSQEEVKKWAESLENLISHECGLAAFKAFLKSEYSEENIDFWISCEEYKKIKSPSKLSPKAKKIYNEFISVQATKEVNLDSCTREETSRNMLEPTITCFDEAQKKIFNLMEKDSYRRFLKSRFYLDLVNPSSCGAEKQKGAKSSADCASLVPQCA
MrgX1 ag: human MrgX1 receptor agonism, primary screen | AID 588627 | B-score at 10 µM | Q96LB2 | hit rate 0.44% among 310,000 | MrgX1-HEK293 cells, Fluo-4 calcium fluorescence, agonist mode; stronger effect = higher value;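 active = calcium response B-score plate-corrected fluorescence ratio at least 3 library SD, with starting fluorescence B-score inside 5 SD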
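Test system: HEK293 cells stably expressing human MrgX1 receptor; amount: 15,000 cells per well; doses: compound delivered in addition one of three; times: overnight plating before 1 h dye loading; detection: Fluo-4 NW calcium-flux fluorescence, kinetic read; read-out basis: B-scored fluorescence response ratio; controls: positive and negative controls per plate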
RGS4 act: RGS4 potentiation or activation | B-score at 10 µM | AID 463111 | HEK293 M3R/inducible RGS4, carbachol calcium flux Fluo4; stronger effect = lower value | hit rate 0.92% among 310,000;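 active = B-score of the integrated calcium signal more than 4 SD below the library mean, with starting fluorescence not abnormally high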;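 also: negative B-score means reduced calcium response which marks RGS4 activation or potentiation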
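Detection: kinetic calcium fluorescence imaging with Fluo4-AM dye, 2 µM / Material: HEK293 cells with stable M3R and inducible RGS4 / Schedule: recording 10 s baseline at 1 Hz, 100 s post-agonist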
MrgX1 antag: blocks BAM8-22 activation of human MrgX1 receptor; Q96LB2; MRGX1-HEK293 calcium flux, Fluo-4, BAM8-22 antagonism; stronger effect = lower value; B-score at 10 µM; hit rate 1.3% among 310,000; AID 588676;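 active = calcium-response B-score plate-corrected more than 3 library SD below zero, starting fluorescence within 5 deviations, no agonist response on first addition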;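 also: peak minus trough fluorescence over baseline after final BAM8-22 challenge near maximal dose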
MrgX1 ag confirm: reconfirmed activator of human MrgX1 receptor signaling | shares compounds with MrgX1 ag | MrgX1-HEK293, Fluo-4 calcium fluorescence, FDSS | activation, % at 10 µM | hit rate 78% among 600;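 active = calcium signal rise, corrected for plate position, at least 3 library SD high, with starting brightness within 5 such deviations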
HEK293 Ca flux: activity in parental HEK293 cells lacking MrgX1. shares compounds with MrgX1 antag. Fluo-4 calcium fluorescence, FDSS. fluorescence ratio F(max-min)/F0 at 10 µM. hit rate 2% among 4,000. AID 624111;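 active = duplicate-averaged calcium fluorescence ratio at least three times the standard deviation of buffer wells, a nonspecific response in parental cells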
HEK293 Ca counter: activity in parental HEK293 cells without MrgX1. shares compounds with MrgX1 antag. parental HEK293 calcium flux, Fluo-4 fluorescence ratio; stronger effect = higher value. fluorescence ratio F(max-min)/F0 at 10 µM. hit rate 0.4% among 4,000. AID 624114;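 active = calcium fluorescence ratio, averaged over duplicates, at least 3 SD of the buffer-well ratio, meaning a nonspecific response in receptor-free cells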;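 also: untransfected parental HEK293 lacking MrgX1 used as counterscreen for MrgX1 allosteric activators; fluorescence change taken during the second addition on a kinetic imager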
HEK293 Ca cntr2: activity in parental HEK293 cells lacking MrgX1 receptor | shares compounds with MrgX1 antag | fluorescence ratio F(max-min)/F0 at 10 µM | AID 624115 | hit rate 8.7% among 4,000 | Fluo-4 calcium fluorescence (FDSS); stronger effect = higher value;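 active = calcium fluorescence ratio at least three times the spread of buffer wells, meaning a non-specific response in parental cells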
Numbers without * were called inactive; i = inactive; nt = no result given.

SMILES	MrgX1 PAM	RGS4 block	MrgX1 ag	RGS4 act	MrgX1 antag	MrgX1 ag confirm	HEK293 Ca flux	HEK293 Ca counter	HEK293 Ca cntr2
O/C(=C\c1ccc2ccccc2n1)c1ccncc1	i	i	64*	i	i	355%*	i	i	127*
Cc1cccc2c1N(CCCOc1ccccc1)C(=O)C2=O	i	i	35*	i	i	251%*	i	i	50*
N#Cc1nc(Cc2ccccc2)oc1NCc1ccccc1	i	i	31*	i	i	108%*	i	i	i
COc1ccc(F)cc1S(=O)(=O)NCc1ccccc1	i	i	i	i	i	nt	nt	nt	nt
CC(=O)C1=C(c2ccccc2)NC(=O)NC1c1ccc(O)c(Cl)c1 (configuration not stated)	i	i	i	i	i	nt	nt	nt	nt
CCOc1ccc(Br)cc1S(=O)(=O)Nc1ncn[nH]1	i	i	32*	i	i	i	i	i	i
CCCCn1c(N)c(N(CC(C)C)C(=O)c2ccco2)c(=O)[nH]c1=O	i	i	i	i	i	nt	nt	nt	nt
CC(=O)Nc1ccc2nc(NC(=O)C(Cl)(Cl)Cl)sc2c1	i	i	29*	i	i	162%*	i	i	i
CC1(C)Cc2c(c(-c3ccco3)nc3sc4c(NCC5CCCO5)ncnc4c23)CO1 (configuration not stated)	i	i	49*	i	i	208%*	i	i	45*
CC1Cc2ccccc2N1C(=O)CN1CCCCC1 (configuration not stated)	i	i	i	i	i	nt	nt	nt	nt
O=C(CC(C(=O)O)c1ccc(Cl)cc1)c1ccc(Cl)c(Cl)c1 (configuration not stated)	i	i	i	i	i	nt	nt	nt	nt
CCOC(=O)C1CCN(C(=O)CCCOc2ccccc2)CC1	i	i	i	i	i	nt	nt	nt	nt
Cc1ccc2c(c1)N(C(=O)CCC(=O)NCc1ccccn1)CC(C)O2 (configuration not stated)	i	i	i	i	i	nt	nt	nt	nt
O=C1CSc2ccc(C(=O)NCCC3=CCCCC3)cc2N1	i	i	119*	i	i	i	i	i	i
Cc1ccc(NC(=O)CCl)cc1S(=O)(=O)N1CCCCCC1	i	i	29*	i	i	169%*	i	i	i
COc1cccc(CN(C)C(=O)C(Cc2ccccc2)NC(=O)c2ccccc2)c1OC (configuration not stated)	i	i	i	i	i	nt	nt	nt	nt
Cc1cc(CSC(=N)N)c(CSC(=N)N)cc1C	i	i	91*	i	i	246%*	i	i	i
O=C(C1Cc2ccccc2CN1S(=O)(=O)c1ccc(F)cc1)N1CCCCC1 (configuration not stated)	i	i	33*	i	i	243%*	i	i	74*
CC(C)Cc1csc(NC(=O)c2ccc(Cl)cc2)c1C(=O)O	i	i	37*	i	i	224%*	i	i	52*
O=C(CSc1nnnn1C1CC2C=CC1C2)Nc1ccc(C(=O)O)cc1 (configuration not stated)	i	i	i	i	i	nt	nt	nt	nt
CC(=O)N1CCN(C(=O)COc2ccc(Br)cc2)CC1	i	i	i	i	i	nt	nt	nt	nt
COc1ccc(S(=O)(=O)NNC(=O)Nc2ccc(F)cc2F)c(OC)c1	i	i	i	i	i	nt	nt	nt	nt
CCCc1[nH]n(-c2nc3ccccc3s2)c(=O)c1C=NCC(C)C	i	i	29*	i	i	227%*	i	i	59*
CC(C)(C)C(=O)/C=c1\s/c(=C\c2ccc(-c3ccc([N+](=O)[O-])cc3)o2)c(=O)n1CC(=O)NC(N)=O	i	i	82*	i	i	464%*	0.017*	i	89*
CC(=O)COc1cccc2ccc(/C=C/c3ccc(Br)s3)nc12	i	i	38*	i	i	163%*	i	i	49*
SMILES	MrgX1 PAM	RGS4 block	MrgX1 ag	RGS4 act	MrgX1 antag	MrgX1 ag confirm	HEK293 Ca flux	HEK293 Ca counter	HEK293 Ca cntr2
C/C(=N\NC(=O)c1cc2ccccc2cc1O)c1ccccn1	i	i	68*	i	i	458%*	i	i	109*
Cc1cccc(C)c1NC(=O)NNC(=O)c1cc(C(C)(C)C)nn1Cc1ccccc1	i	i	i	i	i	nt	nt	nt	nt
Cc1onc(-c2ccccc2)c1C(=O)NNC(=S)NC(=O)c1ccc(Cl)cc1Cl	i	i	180*	i	i	714%*	i	i	115*
COc1cccc(CNC(=O)CCC2CCCN(c3cc(C)nc(N)n3)C2)c1 (configuration not stated)	i	i	30*	i	i	i	i	i	i
Cc1cc2oc(=O)cc(CN3CCCc4ccccc43)c2cc1C	i	i	67*	i	i	179%*	i	i	i
O=c1c2cc(Cl)ccc2nc(-c2ccc(Cl)c(Cl)c2)n1O	i	i	151*	-7.7*	i	719%*	i	i	122*
O=C1Cc2ccccc2Sc2ccc(O)cc21	i	i	29*	i	i	114%*	i	i	i
CCC1(C)NC(=O)N(CC(=O)Nc2sc3c(c2C(=O)OC)CCCCC3)C1=O (configuration not stated)	i	i	28*	i	i	437%*	i	i	128*
CCOc1ccc2nc(SCC(=O)Nc3ccc4[nH]c(=O)[nH]c4c3)[nH]c2c1	i	i	i	i	i	nt	nt	nt	nt
C(=N\n1cnnc1)/c1ccccn1	i	i	i	i	i	nt	nt	nt	nt
CC(=Nc1ccccc1)c1sc2ccccc2c1O	i	i	61*	i	i	376%*	i	i	100*
CCCc1ccc(C(=O)NC(=O)c2ccccc2O)cc1	i	i	61*	i	i	187%*	i	i	64*
